Test results as given in ChEMBL document CHEMBL3243991, “Antiinflammatory agents. 1. Synthesis and antiinflammatory activity of 2-amino-3-benzoylphenylacetic acid” (J Med Chem, 1979).
Blank lines part the entries; values can stand above or below the compound they belong to.

Experiments:
Rattus norvegicus [1] = assay: Antiinflammatory activity in fasted male rat assessed as decrease in carrageenan-induced pleural fluid at 50 mg/kg, po after 5 hrs by Evans blue carrageenan pleural effusion assay relative to control; assay type: functional
Outline: (§1)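 Evans blue carrageenan pleural effusion assay, run by sequential analysis. Screened first at 316 mg/kg orally alongside acetylsalicylic acid at the same dose; active agents were retested in 6 rats at one or two doses against phenylbutazone. Given by gavage (10 mL/kg) in water with 0.5% Tween 80. Pleural fluid measured in mL ± SD; % decrease taken versus vehicle control.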

Rattus norvegicus [2] = assay: Antiinflammatory activity in fasted male rat assessed as decrease in carrageenan-induced pleural fluid at 10 mg/kg, po after 5 hrs by Evans blue carrageenan pleural effusion assay relative to control; assay type: functional; outline: as §1
Rattus norvegicus [3] = assay: Toxicity in adjuvant-induced arthritis Lewis Wistar rat model assessed as change in 11 day weight at 31.6 mg/kg, po treated once daily on days 18 to 22 and 25 to 28; conditions: in vivo, 264 h
Rattus norvegicus [4] = assay: Antiinflammatory activity in fasted male rat assessed as decrease in carrageenan-induced pleural fluid at 2 mg/kg, po after 5 hrs by Evans blue carrageenan pleural effusion assay relative to control; assay type: functional; outline: as §1
Rattus norvegicus [5] = assay: Antiinflammatory activity against adjuvant-induced arthritis in Lewis Wistar rat assessed as change in 11 day edema volume in adjuvant uninjected foot at 31.6 mg/kg, po treated once daily on days 18 to 22 and […]; assay type: functional
Outline: (§2)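 Therapeutic regimen in the adjuvant-induced arthritic rat model: compound given once daily on days 18-22 and 25-28. Dosed by gavage (10 mL/kg) as a solution or suspension in water containing 0.5% Tween 80. Groups of 8 rats (one group of 7), with vehicle-dosed negative and positive controls. Injected- and uninjected-foot edema (mL ± SD) and body-weight change (g ± SD) recorded over 11 days; p < 0.05 flagged.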

Rattus norvegicus [6] = assay: Antiinflammatory activity against adjuvant-induced arthritis in Lewis Wistar rat assessed as change in 11 day edema volume in adjuvant uninjected foot at 10 mg/kg, po […]; assay type: functional
Rattus norvegicus [7] = assay: Toxicity in adjuvant-induced arthritis Lewis Wistar rat model assessed as change in 11 day weight at 10 mg/kg, po treated once daily on days 18 to 22 and […]; assay type: organism-based; parameters: dose 10 mg/kg, route oral; conditions: in vivo, 264 h; outline: as §2
Rattus norvegicus [8] = assay: Antiinflammatory activity against adjuvant-induced arthritis in Lewis Wistar rat assessed as change in 11 day edema volume in adjuvant injected foot at 0.316 mg/kg, po treated once daily on days 18 to 22 and […]; assay type: functional; outline: as §2
Rattus norvegicus [9] = assay: Antiinflammatory activity against adjuvant-induced arthritis in Lewis Wistar rat assessed as change in 11 day edema volume in adjuvant injected foot at 10 mg/kg, po treated once daily on days 18 to 22 and […]; assay type: functional; outline: as §2
Rattus norvegicus [10] = assay: Antiinflammatory activity against adjuvant-induced arthritis in Lewis Wistar rat assessed as change in 11 day edema volume in adjuvant uninjected foot at 3.16 mg/kg, po treated once daily on days 18 to 22 and […]; assay type: functional; outline: as §2
Rattus norvegicus [11] = assay: Antiinflammatory activity in fasted male rat assessed as decrease in carrageenan-induced pleural fluid at 20 mg/kg, po after 5 hrs by Evans blue carrageenan pleural effusion assay relative to control; assay type: functional; outline: as §1
Rattus norvegicus [12] = assay: Antiinflammatory activity against adjuvant-induced arthritis in Lewis Wistar rat assessed as change in 11 day edema volume in adjuvant injected foot at 3.16 mg/kg, po treated […]; assay type: functional
Rattus norvegicus [13] = assay: Antiinflammatory activity against adjuvant-induced arthritis in Lewis Wistar rat assessed as change in 11 day edema volume in adjuvant uninjected foot at 0.316 mg/kg, po treated once daily on days 18 to 22 and […]; assay type: functional; outline: as §2
Rattus norvegicus [14] = assay: Antiinflammatory activity in fasted male rat assessed as decrease in carrageenan-induced pleural fluid at 100 mg/kg, po after 5 hrs by Evans blue carrageenan pleural effusion assay relative to control; assay type: functional; outline: as §1
Rattus norvegicus [15] = assay: Antiinflammatory activity against adjuvant-induced arthritis in Lewis Wistar rat assessed as change in 11 day edema volume in adjuvant injected foot at 31.6 mg/kg, po treated […]; assay type: functional
Rattus norvegicus [16] = assay: Toxicity in adjuvant-induced arthritis Lewis Wistar rat model assessed as change in 11 day weight at 0.316 mg/kg, po treated once daily on days 18 to 22 and […]; assay type: organism-based; parameters: dose 0.316 mg/kg, route oral; conditions: in vivo, 264 h; outline: as §2
Rattus norvegicus [17] = assay: Toxicity in adjuvant-induced arthritis Lewis Wistar rat model assessed as change in 11 day weight at 3.16 mg/kg, po treated once daily on days 18 to 22 and […]; assay type: organism-based; parameters: dose 3.16 mg/kg, route oral; conditions: in vivo, 264 h; outline: as §2
Liver microsome = assay: Drug metabolism in rat liver microsomes assessed as recovery as total extract radioactivity by TLC; assay type: ADME
Outline: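 14C-labeled substrate (10 mg) was sonicated into 30 mL of 0.1 M Na+/K+ phosphate buffer, pH 7.4. The mixture was extracted with three portions of ether, extract radioactivity recovery was determined, and TLC was run immediately (acetone/CHCl3 2:98).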

Rattus norvegicus [18] = assay: Antiinflammatory activity in fasted male rat assessed as decrease in carrageenan-induced pleural fluid at 4 mg/kg, po after 5 hrs by Evans blue carrageenan pleural effusion assay relative to control; assay type: functional; conditions: for inhibition in vivo at 4 mg/kg: Rattus norvegicus, Pleural fluid, po, 5 h; outline: as §1
Rattus norvegicus [19] = assay: Antiinflammatory activity in fasted male rat assessed as decrease in carrageenan-induced pleural fluid at 0.8 mg/kg, po after 5 hrs by Evans blue carrageenan pleural effusion assay relative to control; assay type: functional; conditions: for inhibition in vivo at 0.8 mg/kg: Rattus norvegicus, Pleural fluid, po, 5 h; outline: as §1
Rattus norvegicus [20] = assay: Antiinflammatory activity in fasted male rat assessed as decrease in carrageenan-induced pleural fluid at 316 mg/kg, po after 5 hrs by Evans blue carrageenan pleural effusion assay relative to control; assay type: functional; outline: as §1
Rattus norvegicus [21] = assay: Antiinflammatory activity against adjuvant-induced arthritis in Lewis Wistar rat assessed as potency in adjuvant injected foot treated po once daily on days 18 to 22 and 25 to 28 relative to phenylbutazone
Rattus norvegicus [22] = assay: Antiinflammatory activity against adjuvant-induced arthritis in Lewis Wistar rat assessed as potency in adjuvant uninjected foot treated po once daily on days 18 to 22 and 25 to 28 relative to phenylbutazone
Rattus norvegicus [23] = assay: Antiinflammatory activity against adjuvant-induced arthritis in Lewis Wistar rat assessed as change in 11 day edema volume in adjuvant injected foot at 0.0316 mg/kg, po treated […]; assay type: functional
Rattus norvegicus [24] = assay: Antiinflammatory activity against adjuvant-induced arthritis in Lewis Wistar rat assessed as change in 11 day edema volume in adjuvant injected foot at 0.0031 mg/kg, po treated once daily on days 18 to 22 and […]; assay type: functional; outline: as §2
Rattus norvegicus [25] = assay: Toxicity in adjuvant-induced arthritis Lewis Wistar rat model assessed as change in 11 day weight at 0.0316 mg/kg, po treated once daily on days 18 to 22 and 25 to 28; conditions: in vivo, 264 h
Rattus norvegicus [26] = assay: Toxicity in adjuvant-induced arthritis Lewis Wistar rat model assessed as change in 11 day weight at 0.0031 mg/kg, po treated once daily on days 18 to 22 and 25 to 28; conditions: in vivo, 264 h
Rattus norvegicus [27] = assay: Antiinflammatory activity against adjuvant-induced arthritis in Lewis Wistar rat assessed as change in 11 day edema volume in adjuvant uninjected foot at 0.0316 mg/kg, po treated once daily on days 18 to 22 and […]; assay type: functional; outline: as §2
Rattus norvegicus [28] = assay: Antiinflammatory activity against adjuvant-induced arthritis in Lewis Wistar rat assessed as change in 11 day edema volume in adjuvant uninjected foot at 0.0031 mg/kg, po […]; assay type: functional
Rattus norvegicus [29] = assay: Antiinflammatory activity in fasted male rat assessed as decrease in carrageenan-induced pleural fluid at 300 mg/kg, po after 5 hrs by Evans blue carrageenan pleural effusion assay relative to control; assay type: functional; outline: as §1
Rattus norvegicus [30] = assay: Antiinflammatory activity in fasted male rat assessed as decrease in carrageenan-induced pleural fluid at 60 mg/kg, po after 5 hrs by Evans blue carrageenan pleural effusion assay relative to control; assay type: functional; outline: as §1
Rattus norvegicus [31] = assay: Antiinflammatory activity against adjuvant-induced arthritis in Lewis Wistar rat assessed as change in 11 day edema volume in adjuvant injected foot at 0.03 mg/kg, po treated once daily on days 18 to 22 and 25 to 28
Rattus norvegicus [32] = assay: Antiinflammatory activity against adjuvant-induced arthritis in Lewis Wistar rat assessed as change in 11 day edema volume in adjuvant uninjected foot at 0.03 mg/kg, po treated once daily on days 18 to 22 and […]; assay type: functional; outline: as §2
Rattus norvegicus [33] = assay: Toxicity in adjuvant-induced arthritis Lewis Wistar rat model assessed as change in 11 day weight at 0.03 mg/kg, po treated once daily on days 18 to 22 and […]; assay type: organism-based; parameters: dose 0.03 mg/kg, route oral; conditions: in vivo, 264 h; outline: as §2

Compound: O=C(c1ccccc1)c1cccc2c1NCC2
inhibition in vivo at 50 mg/kg (Rattus norvegicus [1]): 35.5%
inhibition in vivo at 10 mg/kg (Rattus norvegicus [2]): 14.5%

Compound: CCCCC1C(=O)N(c2ccccc2)N(c2ccccc2)C1=O [PHENYLBUTAZONE]
inhibition in vivo at 50 mg/kg (Rattus norvegicus [1]): 24.2%
Activity (Rattus norvegicus [3]): 26 g
inhibition in vivo at 2 mg/kg (Rattus norvegicus [4]): 0%
Activity (Rattus norvegicus [5]): -0.4 mL
Activity (Rattus norvegicus [6]): -0.2 mL
Activity (Rattus norvegicus [7]): 20 g
Activity (Rattus norvegicus [8]): 0.4 mL
inhibition in vivo at 10 mg/kg (Rattus norvegicus [2]): 10.5%
Activity (Rattus norvegicus [9]): -0.5 mL
Activity (Rattus norvegicus [10]): 0 mL
inhibition in vivo at 20 mg/kg (Rattus norvegicus [11]): 19.4%
Activity (Rattus norvegicus [12]): -0.3 mL
Activity (Rattus norvegicus [13]): 0.4 mL
inhibition in vivo at 100 mg/kg (Rattus norvegicus [14]): 31%
Activity (Rattus norvegicus [15]): -0.9 mL
Activity (Rattus norvegicus [16]): 8 g
Activity (Rattus norvegicus [17]): 8 g

Drug recovery (Liver microsome): 16%
Compound: O=C(c1ccccc1)c1cccc2cc[nH]c12

Compound: Nc1c(CC(=O)O)cccc1C(=O)c1ccccc1 [AMFENAC]
inhibition in vivo at 4 mg/kg (Rattus norvegicus [18]): 33.8%
inhibition in vivo at 0.8 mg/kg (Rattus norvegicus [19]): 10.3%

Compound: CC(=O)Oc1ccccc1C(=O)O [ASPIRIN]
inhibition in vivo at 316 mg/kg (Rattus norvegicus [20]): 31.6%

Compound: Nc1c(CC(=O)[O-])cccc1C(=O)c1ccccc1.[Na+] [AMFENAC SODIUM]
inhibition (INH) (Rattus norvegicus [18]): 33.3%
Activity (Rattus norvegicus [8]): -0.3 mL
fold change (FC) (Rattus norvegicus [21]): 14.2
fold change (FC) (Rattus norvegicus [22]): 23.9
inhibition (INH) (Rattus norvegicus [19]): 11.1%
Activity (Rattus norvegicus [23]): 0.2 mL
Activity (Rattus norvegicus [24]): 0.2 mL
Activity (Rattus norvegicus [25]): 6 g
Activity (Rattus norvegicus [26]): 12 g
Activity (Rattus norvegicus [27]): 0.4 mL
Activity (Rattus norvegicus [13]): -0.2 mL
Activity (Rattus norvegicus [28]): 0.6 mL
Activity (Rattus norvegicus [16]): 3 g

Compound: O=C1Cc2cccc(C(=O)c3ccccc3)c2N1
inhibition in vivo at 300 mg/kg (Rattus norvegicus [29]): 17.5%
inhibition in vivo at 60 mg/kg (Rattus norvegicus [30]): 11.1%

Compound: O=C1Nc2c(cccc2C(=O)c2ccccc2)C1=O
inhibition in vivo at 316 mg/kg (Rattus norvegicus [20]): 18.4%

Drug recovery (Liver microsome): 49%
Compound: O=C(c1cccc2c1NCC2)[14c]1[14cH][14cH][14cH][14cH][14cH]1

Compound: CCOC(=O)Cc1cccc(C(=O)c2ccccc2)c1N
inhibition in vivo at 4 mg/kg (Rattus norvegicus [18]): 37.3%
Activity (Rattus norvegicus [31]): 0.4 mL
Activity (Rattus norvegicus [8]): -0.1 mL
fold change (FC) (Rattus norvegicus [21]): 10.9
fold change (FC) (Rattus norvegicus [22]): 5.1
Activity (Rattus norvegicus [32]): 0.6 mL
inhibition in vivo at 0.8 mg/kg (Rattus norvegicus [19]): 26.9%
Activity (Rattus norvegicus [33]): 11 g
Activity (Rattus norvegicus [10]): -0.1 mL
Activity (Rattus norvegicus [12]): -0.6 mL
Activity (Rattus norvegicus [13]): 0.1 mL
Activity (Rattus norvegicus [16]): 10 g
Activity (Rattus norvegicus [17]): 13 g

Compound: O=C(O)c1cccc2c1NCC2
inhibition in vivo at 100 mg/kg (Rattus norvegicus [14]): 12.6%
